Tests used:
P388 [1] = assay: Maximum effective daily dose required to inhibit the tumors of P388 leukemia; format: functional, Mus musculus
How it was run: (§1)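 Ascitic Sarcoma 180 or P388 leukemia carried in CDF-1 mice; recipients transplanted from donors bearing 7-day tumors. Compound given once daily for six consecutive days from 24 h after implantation, over 50–200 mg/kg per day; hydrochloride salt solutions adjusted to pH 6.5–7.0. Mice weighed; % body-weight change onset to end of therapy taken as host toxicity; maximum effective daily dose reported from survival prolongation.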

[2] = Maximum effective daily dose required to inhibit the tumors of sarcoma 180 ascites cells; format: functional, Mus musculus; how it was run: as §1
Mus musculus [3] = species on record: Mus musculus; assay: Average change in body weight from onset to the termination of drug therapy in mice bearing sarcoma 180 ascites cells; format: functional; how it was run: as §1
P388 [4] = assay: Compound was evaluated for antitumor activity in mice bearing P388 leukemic cells from average survival time; format: functional, Mus musculus
How it was run: (§2)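 Ascites forms of Sarcoma 180 or P388 leukemia carried in CDF-1 mice. Recipients were implanted from donors with 7-day tumor growth. Compound given once daily for six consecutive days starting 24 h after implantation, with a tested range of 50–200 mg/kg per day. Hydrochloride salt solutions were adjusted to pH 6.5–7.0. Survival time was averaged, days ± SE. Body weight was tracked as a toxicity indicator.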

[5] = Compound was evaluated for antitumor activity in mice (control group) bearing sarcoma 180 ascites cells and average survival time; format: functional, Mus musculus; how it was run: as §2
[6] = Compound was evaluated for antitumor activity in mice bearing sarcoma 180 ascites cells and average survival time; format: functional, Mus musculus; how it was run: as §2
Mus musculus [7] = species on record: Mus musculus; assay: Ratio of average survival time of treated to control mice bearing P388 leukemia; format: functional
How it was run: (§3)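 In CDF-1 mice bearing ascitic P388 leukemia or Sarcoma 180 from 7-day donors, dosing ran once daily for six days from 24 h post-implant (range 50–200 mg/kg/day; HCl salts adjusted to pH 6.5–7.0). % T/C was the average survival time of treated over control animals × 100, reported at the maximum effective daily dose.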

P388 [8] = assay: Compound was evaluated for average change in body weight from onset to the termination of drug therapy in mice bearing P388 leukemic cells; format: functional, Mus musculus; how it was run: as §1
P388 [9] = assay: Compound was evaluated for antitumor activity in mice (control group) bearing P388 leukemic cells from average survival time; format: functional, Mus musculus; how it was run: as §2
Mus musculus [10] = species on record: Mus musculus; assay: Ratio of average survival time of treated to control mice bearing sarcoma 180 ascites cells; format: functional; how it was run: as §3
[11] = Compound was evaluated for antitumor activity in mice (control group) bearing sarcoma 180 ascites cells from average survival time; format: functional, Mus musculus; how it was run: as §2
[12] = Compound was evaluated for antitumor activity in mice bearing sarcoma 180 ascites cells from average survival time; format: functional, Mus musculus; how it was run: as §2
P388 [13] = assay: Compound was evaluated for antitumor activity in mice bearing P388 leukemic cells and average survival time; format: functional, Mus musculus; how it was run: as §2
P388 [14] = assay: Compound was evaluated for antitumor activity in mice bearing P388 leukemic cells, and average change in body weight from onset to the termination of therapy; format: functional, Mus musculus; how it was run: as §1
P388 [15] = assay: Compound was evaluated for antitumor activity in mice (control group) bearing P388 leukemic cells and average survival time; format: functional, Mus musculus; how it was run: as §2
[16] = Compound was evaluated for average change in body weight from onset to the termination of drug therapy in mice bearing sarcoma 180 ascites cells; format: functional, Mus musculus; how it was run: as §1
P388 [17] = assay: Compound was evaluated for antitumor activity in mice bearing P388 leukemic cells, and average change in body weight from onset to the termination of drug therapy; format: functional, Mus musculus; how it was run: as §1

Molecule `Cl.O=S(=O)(N/N=C/c1ccncc1)c1ccccc1` has a Dose (P388 [1]) of 150 mg/kg, a Dose [2] of 100 mg/kg and a Weight change (Mus musculus [3]) of -8.6%. For the same molecule, the Time (P388 [4]) was 18 days, the Time [5] was 14.2 days and the Time [6] was 32 days. The T/C (Mus musculus [7]) was 123%, the Weight change (P388 [8]) was -3.1% and the Time (P388 [9]) was 14.6 days. It also gave a T/C (Mus musculus [10]) of 225%.
For `Cc1ccc(S(=O)(=O)N/N=C/c2ccc([N+](=O)[O-])cc2)cc1.Cl`, the Dose (P388 [1]) was 200 mg/kg, the Dose [2] was 100 mg/kg and the Weight change (Mus musculus [3]) was -17.4%. The Time (P388 [4]) was 15.2 days, the T/C (Mus musculus [7]) was 107% and the Weight change (P388 [8]) was -3%. For the same molecule, the Time (P388 [9]) was 14.2 days, the Time [11] was 15 days and the T/C (Mus musculus [10]) was 197%. For the same molecule, the Time [12] was 29.6 days.
In the case of `Cc1ccc(S(=O)(=O)N/N=C/c2ccncc2)cc1`, the Dose [2] is reported as 100 mg/kg, the Weight change (Mus musculus [3]) is reported as -16.7% and the Time [11] is reported as 14.6 days. For the same molecule, the T/C (Mus musculus [10]) was 222% and the Time [12] was 32.4 days.
In the case of `CC(C)c1cc(C(C)C)c(S(=O)(=O)N/N=C/c2ccncc2)c(C(C)C)c1.Cl`, the Dose (P388 [1]) is reported as 200 mg/kg, the Dose [2] is reported as 200 mg/kg and the Weight change (Mus musculus [3]) is reported as -3.1%. For the same molecule, the Time (P388 [13]) was 17 days, the Time [5] was 11.8 days and the Time [6] was 31 days. It also gave a T/C (Mus musculus [7]) of 123%, a Weight change (P388 [14]) of -0.9% and a T/C (Mus musculus [10]) of 262%. It also gave a Time (P388 [15]) of 13.8 days.
Molecule `C/C(=N\NS(=O)(=O)c1c(C)cc(C)cc1C)c1ccncc1` has a Dose [2] of 100 mg/kg, a Change of weight [16] of 3.2% and a Time [11] of 16.8 days. For the same molecule, the T/C (Mus musculus [10]) was 123% and the Time [12] was 20.6 days.
In the case of `CN(/N=C/c1ccncc1)S(=O)(=O)c1ccc(Cl)cc1.Cl`, the Dose [2] is reported as 100 mg/kg, the Weight change (Mus musculus [3]) is reported as -4.2% and the Time [11] is reported as 14.6 days. The T/C (Mus musculus [10]) was 110% and the Time [12] was 16 days.
`Cl.O=[N+]([O-])c1ccc(/C=N/NS(=O)(=O)c2ccccc2)cc1` gave a Dose (P388 [1]) of 150 mg/kg, a Dose [2] of 150 mg/kg and a Weight change (Mus musculus [3]) of -12.1%. The Time (P388 [13]) was 14.8 days, the Time [5] was 11.4 days and the Time [6] was 20.8 days. For the same molecule, the T/C (Mus musculus [7]) was 104%, the Weight change (P388 [14]) was -0.1% and the T/C (Mus musculus [10]) was 182%. The Time (P388 [15]) was 14.2 days.
Molecule `O=[N+]([O-])c1ccc(/C=N/NS(=O)(=O)c2ccc(Cl)cc2)cc1` has a Dose (P388 [1]) of 200 mg/kg, a Dose [2] of 100 mg/kg and a Weight change (Mus musculus [3]) of -16%. The Time (P388 [13]) was 15.2 days, the Time [5] was 15 days and the Time [6] was 28.4 days. It also gave a T/C (Mus musculus [7]) of 107%, a Weight change (P388 [8]) of -2.4% and a T/C (Mus musculus [10]) of 189%. The Time (P388 [15]) was 14.2 days.
With `Cl.O=[N+]([O-])c1ccc(S(=O)(=O)N/N=C/c2ccncc2)cc1` the Dose (P388 [1]) was 200 mg/kg, the Dose [2] was 75 mg/kg and the Weight change (Mus musculus [3]) was -8.1%. The Time (P388 [13]) was 17.6 days, the Time [5] was 11.4 days and the Time [6] was 37.4 days. For the same molecule, the T/C (Mus musculus [7]) was 128%, the Weight change (P388 [14]) was -7.5% and the T/C (Mus musculus [10]) was 328%. For the same molecule, the Time (P388 [15]) was 13.8 days.
With `COc1ccc(S(=O)(=O)N/N=C/c2ccncc2)cc1.Cl` the Dose (P388 [1]) was 150 mg/kg, the Dose [2] was 100 mg/kg and the Weight change (Mus musculus [3]) was -10.7%. It also gave a Time (P388 [13]) of 18 days, a Time [5] of 14.2 days and a Time [6] of 31 days. The T/C (Mus musculus [7]) was 123%, the Weight change (P388 [8]) was 0.7% and the T/C (Mus musculus [10]) was 218%. The Time (P388 [15]) was 14.6 days.
With `Cc1ccc(S(=O)(=O)N/N=C/c2ccncc2)cc1.Cl` the Dose (P388 [1]) was 150 mg/kg, the Dose [2] was 100 mg/kg and the Weight change (Mus musculus [3]) was -14.5%. It also gave a Time (P388 [13]) of 17.2 days, a Time [5] of 14.6 days and a Time [6] of 36.4 days. It also gave a T/C (Mus musculus [7]) of 118%, a Weight change (P388 [14]) of -7.6% and a T/C (Mus musculus [10]) of 249%. The Time (P388 [15]) was 14.6 days.
`COc1ccc(S(=O)(=O)N/N=C/c2ccc([N+](=O)[O-])cc2)cc1.Cl` showed a Dose (P388 [1]) of 200 mg/kg, a Dose [2] of 100 mg/kg and a Weight change (Mus musculus [3]) of -19%. The Time (P388 [13]) was 14.6 days, the Time [5] was 15 days and the Time [6] was 23.8 days. It also gave a T/C (Mus musculus [7]) of 99%, a Weight change (P388 [8]) of -5.7% and a T/C (Mus musculus [10]) of 159%. The Time (P388 [15]) was 14.8 days.
For `CC(=O)Nc1ccc(S(=O)(=O)N/N=C/c2ccncc2)cc1.Cl`, the Dose (P388 [1]) was 150 mg/kg, the Dose [2] was 150 mg/kg and the Weight change (Mus musculus [3]) was -5.2%. It also gave a Time (P388 [4]) of 17.6 days, a T/C (Mus musculus [7]) of 121% and a Weight change (P388 [14]) of -3.1%. The Time (P388 [9]) was 14.6 days, the Time [11] was 11.8 days and the T/C (Mus musculus [10]) was 288%. For the same molecule, the Time [12] was 34 days.
In the case of `Cl.O=S(=O)(N/N=C/c1ccncc1)c1ccc(Cl)cc1`, the Dose (P388 [1]) is reported as 200 mg/kg, the Dose [2] is reported as 150 mg/kg and the Weight change (Mus musculus [3]) is reported as -5.4%. For the same molecule, the Time (P388 [4]) was 16.6 days, the T/C (Mus musculus [7]) was 112% and the Weight change (P388 [14]) was -5.4%. It also gave a Time (P388 [9]) of 14.8 days, a Time [11] of 11.8 days and a T/C (Mus musculus [10]) of 242%. For the same molecule, the Time [12] was 28.6 days.
Molecule `Cc1cc(C)c(S(=O)(=O)N/N=C/c2ccncc2)c(C)c1.Cl` has a Dose (P388 [1]) of 100 mg/kg, a Dose [2] of 50 mg/kg and a Weight change (Mus musculus [3]) of -8.4%. For the same molecule, the Time (P388 [13]) was 18.8 days, the Time [5] was 14.2 days and the Time [6] was 34 days. The T/C (Mus musculus [7]) was 129%, the Weight change (P388 [8]) was -2.2% and the T/C (Mus musculus [10]) was 239%. The Time (P388 [15]) was 14.6 days.
`Cc1cc(C)c(S(=O)(=O)N/N=C/c2ccc([N+](=O)[O-])cc2)c(C)c1.Cl` gave a Dose (P388 [1]) of 150 mg/kg, a Dose [2] of 100 mg/kg and a Weight change (Mus musculus [3]) of -10.2%. The Time (P388 [4]) was 17.2 days, the Time [5] was 11.4 days and the Time [6] was 26.4 days. The T/C (Mus musculus [7]) was 121%, the Weight change (P388 [8]) was -3.5% and the Time (P388 [9]) was 14.2 days. The T/C (Mus musculus [10]) was 231%.
`COc1ccc(S(=O)(=O)N/N=C/c2ccncc2)cc1OC.Cl` showed a Dose (P388 [1]) of 100 mg/kg, a Dose [2] of 200 mg/kg and a Weight change (Mus musculus [3]) of -9.1%. For the same molecule, the Weight change (P388 [17]) was -3%, the Time (P388 [4]) was 17.6 days and the T/C (Mus musculus [7]) was 119%. For the same molecule, the Time (P388 [9]) was 14.8 days, the Time [11] was 11.8 days and the T/C (Mus musculus [10]) was 278%. The Time [12] was 32.8 days.

Reference: ChEMBL document CHEMBL1123062, “Relationship between structure and antineoplastic activity of (arylsulfonyl)hydrazones of 4-pyridinecarboxaldehyde” (1985)
